These results are taken from ChEMBL document CHEMBL3046238, “Synthesis and biological activity evaluation of 1,2,3-thiadiazole derivatives as potential elicitors with highly systemic acquired resistance” (2009).

Holding throughout (assay type): functional
The test system of one experiment is Fusarium fujikuroi. Description: Antifungal activity against Fusarium fujikuroi assessed as growth inhibition at 50 ug/mL measured after 2 days post dose. The following applies: for inhibition of growth at 50 µg/mL: 48 h, read-out: GI.
In another experiment the test system is Alternaria solani. Description: Antifungal activity against Alternaria solani assessed as growth inhibition at 50 ug/mL measured after 2 days post dose. Conditions: 48 h, read-out: GI.
Another experiment deals with Colletotrichum lagenaria. The experiment can be described thus: Antifungal activity against Colletotrichum lagenaria assessed as growth inhibition at 50 ug/mL measured after 2 days post dose. Conditions: 48 h, read-out: GI.
The test system of another experiment is Alternaria mali. The experiment can be described thus: Antifungal activity against Alternaria mali assessed as growth inhibition at 50 ug/mL measured after 2 days post dose. The following applies: for inhibition of growth at 50 µg/mL: 48 h, read-out: GI.
The subject of the next experiment is Fusarium oxysporum. The experiment can be described thus: Antifungal activity against Fusarium oxysporum assessed as growth inhibition at 50 ug/mL measured after 2 days post dose. The following applies: for inhibition of growth at 50 µg/mL: 48 h, read-out: GI.
Another experiment concerns Cytospora mali. Description: Antifungal activity against Valsa mali assessed as growth inhibition at 50 ug/mL measured after 2 days post dose. The following applies: for inhibition of growth at 50 µg/mL: 48 h, read-out: GI.
The test system of another experiment is Mycosphaerella arachidis. Description: Antifungal activity against Mycosphaerella arachidis assessed as growth inhibition at 50 ug/mL measured after 2 days post dose. Conditions: 48 h, read-out: GI.
The test system of experiment [1] is Colletotrichum gloeosporioides. Description: Antifungal activity against Glomerella cingulata assessed as growth inhibition at 50 ug/mL measured after 2 days post dose. The following applies: for inhibition of growth at 50 µg/mL: 48 h, read-out: GI.
A further experiment has as its system Tobacco mosaic virus. Description: Induction of systemic acquired resistance against Tobacco mosaic virus (TMV) in tobacco plants exposed to 500 ug/mL compound through leaf spray followed by 7 days culture under green house conditions assessed as inhibition of viral growth in leaves infected with Tobacco mosaic virus (TMV) measured 72 hr post viral infection by half-leaf juice rubbing method. Set-up: scale not given: the % may be the effect or the level left. In short, it runs like this:
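Tobacco plants received compound by leaf spray or by soil irrigation, with double-distilled water as CK. Newly grown leaves were then rub-inoculated with TMV (5.88×10-2 μg/mL), and plants were kept at 25 °C for 72 h. Lesions on inoculated leaves were counted. Inhibition = (CK−A)/CK×100 from mean lesion numbers versus control.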

The next experiment concerns Puccinia triticina. The experiment can be described thus: Antifungal activity against Puccinia triticina inoculated on 500 ug/mL compound pre-treated wheat plants with 3 to 5 leaves assessed as growth inhibition. In short, it runs like this: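 Healthy wheat plants at the 3-5 leaf stage were sprayed with compound (500 μg/mL) and then inoculated with spores. Inhibition percentage was calculated against the corresponding spore stack.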

The subject of another experiment is Ustilaginoidea virens. Description: Antifungal activity against Villosiclava virens assessed as growth inhibition at 50 ug/mL measured after 2 days post dose. Conditions: for inhibition of growth at 50 µg/mL: 48 h, read-out: GI.
The test system of a further experiment is Phomopsis asparagi. The experiment can be described thus: Antifungal activity against Phomopsis asparagi assessed as growth inhibition at 50 ug/mL measured after 2 days post dose. Conditions: for inhibition of growth at 50 µg/mL: 48 h, read-out: GI.
In the next experiment the test system is Fusarium graminearum. Description: Antifungal activity against Fusarium graminearum assessed as growth inhibition at 50 ug/mL measured after 2 days post dose. Conditions: 48 h, read-out: GI. The essentials:
(§1)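 Compound stock at 500 μg/mL in DMF, diluted with sterile water in the dish and mixed into potato dextrose agar before setting. A 4 mm diameter fungal plug is placed on the plate and cultured at 24-26 °C. Colony diameter is measured after 2 days.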

A further experiment deals with Sclerotinia sclerotiorum. Description: Antifungal activity against Sclerotinia sclerotiorum assessed as growth inhibition at 50 ug/mL measured after 2 days post dose. Conditions: 48 h, read-out: GI.
Experiment [2] relates to Fusarium oxysporum f. sp. vasinfectum. The experiment can be described thus: Antifungal activity against Fusarium oxysporum f. sp. vasinfectum assessed as growth inhibition at 50 ug/mL measured after 2 days post dose. Conditions: for inhibition of growth at 50 µg/mL: 48 h, read-out: GI.
Another experiment has as its system Alternaria kikuchiana. The experiment can be described thus: Antifungal activity against Alternaria kikuchiana assessed as growth inhibition at 50 ug/mL measured after 2 days post dose. Conditions: 48 h, read-out: GI.
For a further experiment, the system named is Botrytis cinerea. The experiment can be described thus: Antifungal activity against Botryotinia fuckeliana assessed as growth inhibition at 50 ug/mL measured after 2 days post dose. The following applies: for inhibition of growth at 50 µg/mL: 48 h, read-out: GI.
In experiment [3] the test system is Botryosphaeria berengeriana. Description: Antifungal activity against Botryosphaeria berengeriana assessed as growth inhibition at 50 ug/mL measured after 2 days post dose. Conditions: 48 h, read-out: GI.
The test system of the next experiment is Rhizoctonia solani. Description: Antifungal activity against Rhizoctonia solani assessed as growth inhibition at 50 ug/mL measured after 2 days post dose. Conditions: for inhibition of growth at 50 µg/mL: 48 h, read-out: GI.
Another experiment concerns Phytophthora infestans. Description: Antifungal activity against Phytophthora infestans assessed as growth inhibition at 50 ug/mL measured after 2 days post dose. Conditions: for inhibition of growth at 50 µg/mL: 48 h, read-out: GI. The essentials: as §1
The subject of the next experiment is Ceratobasidium cereale. Description: Antifungal activity against Ceratobasidium cereale assessed as growth inhibition at 50 ug/mL measured after 2 days post dose. The following applies: for inhibition of growth at 50 µg/mL: 48 h, read-out: GI.

The source made the active and inactive calls. The calls are words filed in the database; no cut-off is given here.

Regarding `Cc1nnsc1C(=O)Nc1nc(-c2ccc(Cl)cc2)cs1`, the inhibition of growth at 50 µg/mL turned out to be 64.3% in the experiment with Fusarium fujikuroi; 0% with Alternaria solani; 13.3% with Colletotrichum lagenaria; 15% in the experiment with Alternaria mali; 46.7% in the experiment on Fusarium oxysporum; 88.9% in the experiment on Cytospora mali. Moreover, the inhibition of growth at 50 µg/mL was found to be 29.4% in the experiment on Mycosphaerella arachidis; 68.4% in [1]; 11.1% in the experiment on Ustilaginoidea virens; 37.5% in the experiment with Phomopsis asparagi; 18.8% in the experiment with Fusarium graminearum; 61.5% with Sclerotinia sclerotiorum. Besides, the inhibition of growth at 50 µg/mL in experiment [2] turned out to be 40%; with Alternaria kikuchiana it was 0%; with Botrytis cinerea, 12%. In the experiment with Tobacco mosaic virus, the Activity is on record as 40%. Moreover, the “growth inhibition (GI)” value in the experiment with Puccinia triticina is given as 0%.

Consider `Cc1cccc(-c2nnc(-c3snnc3C)o2)c1`, for which the inhibition of growth at 50 µg/mL is 24.1% in the experiment on Fusarium fujikuroi; 0% in the experiment on Alternaria solani; 47.2% in experiment [3]; 41.4% in the experiment on Alternaria mali; 0% in the experiment on Fusarium oxysporum; 0% with Rhizoctonia solani. Also, the inhibition of growth at 50 µg/mL in the experiment on Cytospora mali is 47.2%; in the experiment on Mycosphaerella arachidis, 23.5%; in experiment [1] it was 0%; in the experiment with Ustilaginoidea virens, 0%; in the experiment with Fusarium graminearum, 24.1%; in the experiment with Phytophthora infestans, 17.1%. Further, the inhibition of growth at 50 µg/mL came to 23.5% in the experiment on Sclerotinia sclerotiorum, 37.9% in the experiment with Ceratobasidium cereale, 0% in [2] and 37.9% with Botrytis cinerea. Besides, the outcome in the experiment on Tobacco mosaic virus was inactive. Besides, the “growth inhibition (GI)” value in the experiment on Puccinia triticina stood at 98%.

In the case of `Cc1ccc(-c2nnc(-c3snnc3C)o2)c(Cl)n1`, the inhibition of growth at 50 µg/mL came out at 17.2% in the experiment with Fusarium fujikuroi; 0% in the experiment on Alternaria solani; 38.9% in experiment [3]; 24.1% with Alternaria mali; 0% in the experiment with Fusarium oxysporum; 22.2% in the experiment with Rhizoctonia solani. The inhibition of growth at 50 µg/mL in the experiment with Cytospora mali stood at 22.2%; in the experiment with Mycosphaerella arachidis, 23.5%; in [1], 0%; in the experiment with Ustilaginoidea virens, 17.6%; in the experiment with Fusarium graminearum, 31%; in the experiment on Phytophthora infestans it was 30%. In addition, the inhibition of growth at 50 µg/mL worked out at 0% with Sclerotinia sclerotiorum, 13.8% with Ceratobasidium cereale, 0% in experiment [2] and 17.2% in the experiment on Botrytis cinerea. Further, the Activity in the experiment with Tobacco mosaic virus was 30%. Besides, in the experiment on Puccinia triticina, the “growth inhibition (GI)” value came to 17%.

For the molecule `COc1cccc(-c2nnc(-c3snnc3C)o2)c1`, the inhibition of growth at 50 µg/mL in the experiment with Fusarium fujikuroi is 17.2%; in the experiment with Alternaria solani, 11.7%; in experiment [3] it was 33.3%; with Alternaria mali, 27.6%; in the experiment on Fusarium oxysporum, 0%; in the experiment with Rhizoctonia solani it was 0%. Moreover, the inhibition of growth at 50 µg/mL in the experiment on Cytospora mali was determined as 41.2%; in the experiment on Mycosphaerella arachidis it was 17.6%; in [1], 0%; in the experiment on Ustilaginoidea virens it was 0%; in the experiment with Fusarium graminearum it was 31%; in the experiment on Phytophthora infestans, 20%. The inhibition of growth at 50 µg/mL amounted to 23.5% in the experiment with Sclerotinia sclerotiorum, 13.8% in the experiment on Ceratobasidium cereale, 0% in [2] and 13.8% with Botrytis cinerea. Also, the Activity with Tobacco mosaic virus turned out to be 0%. For the same molecule, the “growth inhibition (GI)” value in the experiment on Puccinia triticina is 39%.

As for `Cc1nn(-c2ccccc2)nc1-c1nnc(-c2snnc2C)o1`, the inhibition of growth at 50 µg/mL was determined as 0% in the experiment on Fusarium fujikuroi; 17.6% in the experiment on Alternaria solani; 44.4% in experiment [3]; 31% in the experiment with Alternaria mali; 0% in the experiment with Fusarium oxysporum; 0% with Rhizoctonia solani. Moreover, the inhibition of growth at 50 µg/mL in the experiment with Cytospora mali turned out to be 22.2%; in the experiment on Mycosphaerella arachidis, 17.6%; in experiment [1], 0%; in the experiment on Ustilaginoidea virens, 0%; with Fusarium graminearum, 31%; in the experiment on Sclerotinia sclerotiorum it was 23.5%. The results for the inhibition of growth at 50 µg/mL (in the experiment on Ceratobasidium cereale; in experiment [2]; in the experiment with Botrytis cinerea) were 37.9%, 0% and 41.4%, respectively. Moreover, the Activity in the experiment with Tobacco mosaic virus is reported as 10%. In addition, the “growth inhibition (GI)” value with Puccinia triticina is reported as 0%. In addition, the “growth inhibition (GI)” value with Phytophthora infestans was “inactive”.

In the case of `Cc1nnsc1-c1nnc(/C=C/c2ccccc2)o1`, the inhibition of growth at 50 µg/mL was determined as 21.1% in the experiment with Fusarium fujikuroi; 31.6% in the experiment on Alternaria solani; 46% in experiment [3]; 0% with Alternaria mali; 36.3% in the experiment with Fusarium oxysporum; 0% in the experiment on Rhizoctonia solani. Moreover, the inhibition of growth at 50 µg/mL was found to be 20.3% with Cytospora mali; 27.3% in the experiment with Mycosphaerella arachidis; 13.8% in experiment [1]; 0% in the experiment on Ustilaginoidea virens; 36.8% in the experiment on Fusarium graminearum; 20% in the experiment on Phytophthora infestans. The inhibition of growth at 50 µg/mL in the experiment with Sclerotinia sclerotiorum was 0%; in the experiment with Ceratobasidium cereale, 0%; in experiment [2] it was 23.7%; with Botrytis cinerea, 0%. The Activity in the experiment on Tobacco mosaic virus came out at 0%. In addition, the “growth inhibition (GI)” value in the experiment on Puccinia triticina worked out at 20%.

In the case of `CCc1cnc(NC(=O)c2snnc2C)s1`, the inhibition of growth at 50 µg/mL in the experiment with Fusarium fujikuroi was found to be 0%; with Alternaria solani it was 21%; in the experiment on Colletotrichum lagenaria it was 26.7%; with Alternaria mali, 25%; in the experiment with Fusarium oxysporum, 53.3%; with Cytospora mali, 61.1%. Further, the inhibition of growth at 50 µg/mL with Mycosphaerella arachidis was 35.7%; in [1], 36.8%; in the experiment with Ustilaginoidea virens it was 50%; with Phomopsis asparagi, 31.3%; with Fusarium graminearum, 50%; with Sclerotinia sclerotiorum, 3.3%. The inhibition of growth at 50 µg/mL in experiment [2] was determined as 5%; with Alternaria kikuchiana it was 43.8%; in the experiment on Botrytis cinerea, 0%. In the experiment on Tobacco mosaic virus, the Activity is reported as 30%.

With `CCCCCCc1cnc(NC(=O)c2snnc2C)s1`, the inhibition of growth at 50 µg/mL in the experiment on Fusarium fujikuroi amounted to 64.3%; in the experiment with Alternaria solani, 21%; with Colletotrichum lagenaria it was 26.7%; in the experiment on Cytospora mali, 31%; in the experiment with Mycosphaerella arachidis, 29.4%; in the experiment with Fusarium graminearum, 0%. For the same molecule, the inhibition of growth at 50 µg/mL was 71.4% with Sclerotinia sclerotiorum, 0% with Alternaria kikuchiana and 25% with Botrytis cinerea. Further, the “growth inhibition (GI)” value (in the experiment with Alternaria mali; with Fusarium oxysporum; in experiment [1]; in the experiment on Ustilaginoidea virens; with Phomopsis asparagi; in [2]) was “inactive” throughout. In addition, the Activity in the experiment with Tobacco mosaic virus is recorded as 0%.

Turning to `Cc1nnsc1-c1nnc(-c2ccco2)o1`, the “growth inhibition (GI)” value with Fusarium fujikuroi, in the experiment on Alternaria mali, in the experiment with Rhizoctonia solani, with Cytospora mali, in the experiment with Ustilaginoidea virens and with Ceratobasidium cereale was “inactive” throughout. The “growth inhibition (GI)” value (in [2]; in the experiment on Botrytis cinerea) was “inactive” in each case. In addition, the inhibition of growth at 50 µg/mL worked out at 53.6% with Alternaria solani; 38.9% in experiment [3]; 19.1% in the experiment with Fusarium oxysporum; 87.5% with Mycosphaerella arachidis; 42.1% in experiment [1]; 22.2% in the experiment on Fusarium graminearum. Besides, the inhibition of growth at 50 µg/mL with Phytophthora infestans and in the experiment on Sclerotinia sclerotiorum was 0% in each case. For the same molecule, the Activity with Tobacco mosaic virus was found to be 0%. Besides, in the experiment with Puccinia triticina, the “growth inhibition (GI)” value amounted to 0%.
